Data on 7 molecules can be found in publication PMC3448169 (mBio, 2012).

As usually defined, the Kd is the free concentration of one partner at which half of the binding sites on the other are occupied at equilibrium, for simple one-to-one binding. Low readings indicate tighter binding, high ones weaker binding. What is called koff is the rate constant with which the complex falls apart. Higher therefore signals a short-lived complex. The term kon denotes the rate constant with which the complex forms. Low readings indicate slow association, high ones fast association.

B1: rabbit muscle aldolase (enzyme, UniProt P00883 1-364, looked up)
chain: MPHSHPALTPEQKKELSDIAHRIVAPGKGILAADESTGSIAKRLQSIGTENTEENRRFYRQLLLTADDRVNPCIGGVILFHETLYQKADDGRPFPQVIKSKGGVVGIKVDKGVVPLAGTNGETTTQGLDGLSERCAQYKKDGADFAKWRCVLKIGEHTPSALAIMENANVLARYASICQQNGIVPIVEPEILPDGDHDLKRCQYVTEKVLAAVYKALSDHHIYLEGTLLKPNMVTPGHACTQKYSHEEIAMATVTALRRTVPPAVTGVTFLSGGQSEEEASINLNAINKCPLLKPWALTFSYGRALQASALKAWGGKKENLKAAQEEYVKRALANSLACQGKYTPSGQAGAAASESLFISNHAY
B2: RH4 C-terminal cytoplasmic tail peptide (peptide)
peptide: {Biotin-Ahx}-EDEVEDEVEDEDENENEVENENEDFNDI
B3: RH1 C-terminal cytoplasmic tail peptide (peptide)
peptide: {Biotin-Ahx}-KQEDKEQEKQQQNDFVCDNNKMDDKSTQKYGRNQEEVMEISFDNDYI

For assay [1], the target named is T1, rabbit muscle aldolase (Oryctolagus cuniculus, UniProt P00883).
T1 sequence (P00883 1-364): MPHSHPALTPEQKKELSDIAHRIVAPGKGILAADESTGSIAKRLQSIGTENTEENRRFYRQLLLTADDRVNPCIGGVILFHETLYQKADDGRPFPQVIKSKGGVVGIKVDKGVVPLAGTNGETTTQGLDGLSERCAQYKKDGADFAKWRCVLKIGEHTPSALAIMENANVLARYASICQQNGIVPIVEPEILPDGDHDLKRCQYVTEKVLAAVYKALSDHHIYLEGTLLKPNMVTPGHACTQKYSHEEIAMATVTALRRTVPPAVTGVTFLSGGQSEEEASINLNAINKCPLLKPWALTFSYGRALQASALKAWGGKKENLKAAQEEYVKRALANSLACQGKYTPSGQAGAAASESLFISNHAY
Put plainly: SPR analysis of aldolase binding to immobilized peptides. Particulars: SPR sensorgrams, aldolase 50 to 800 nM. In outline:
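CM5 chips at 25°C carried amine-coupled NeutrAvidin with captured biotinylated peptides (0.5 µg/ml). Rabbit muscle aldolase was injected in 10 mM HEPES pH 7.5/100 mM KCl/0.5 mM EDTA/1 mM MgCl₂/0.2% Tween 20, with F1-6P added in some runs. Flow was 20 µl/min, with 4 min association and 10 min dissociation, and glycine pH 2.5 regeneration. NeutrAvidin-only reference cells were subtracted. ka and kd came from global fits to a 1:1 Langmuir or a two-state model.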

The next assay has as its system GAPDH. Put plainly: SPR analysis of GAPDH binding to immobilized peptides. More on the design: species or system yeast. Particulars: curves did not fit the 1:1 or the two-state model, no KD determined.
A further assay deals with yeast GAPDH. The assay is described as follows: GAPDH pulldown assay with biotinylated peptides on streptavidin-agarose beads. The assay is classed as binding. Particulars: pulldown competition, 10 mM NADH. Put shortly:
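Test peptides carried an N-terminal biotin–Ahx linker, were dissolved in 20 mM Tris-HCl pH 8.0 at 0.5 mg/ml, and were bound to streptavidin-agarose for 1 h at RT, then washed. After four washes, bound protein was boiled in reducing LDS buffer and run on 4–12% bis-Tris gels.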

For assay [2], the target named is BAEBL (EBA140) C-terminal cytoplasmic tail peptide (Plasmodium falciparum). Put plainly: SPR. Background: Surface plasmon resonance follows binding to a sensor surface in real time, without labels.
The target in assay [3] is B2. Put plainly: SPR.
Assay [4] deals with B3. The assay is described as follows: SPR.
Assay [5] concerns the target B1. The assay is described as follows: SPR.

“Also recorded” adds a separate entry of the source. Ends that are not written are not given here. * marks the point of attachment. Biotin = O=C1N[C@H]2[C@H](CS[C@H]2CCCCC(=O)*)N1; Ahx = NCCCCCC(=O)O

On to YMFDQQINVVNSDLYSEGIYDDTTTF [JESEBL], for which the “binding to aldolase by SPR (qualitative)” value at rabbit muscle aldolase [1] is on record as “not to bind; also recorded: no binding was seen”. Moreover, the “GAPDH binding by SPR (qualitative)” value with GAPDH was “demonstrated binding”. The “GAPDH binding on adding the cofactor NADH” value with yeast GAPDH is on record as “blocked”.
In assay [2], “yeast GAPDH (glyceraldehyde-3-phosphate dehydrogenase) (from UniProt P00359 1-332) (enzyme)” returned a Kd of 461 nM; a ka1 (two-state model, step 1) of 10200 M^-1 S^-1; a kd1 (two-state model, step 1) of 0.016 s⁻¹; a kd2 (two-state model, step 2) of 0.003 s⁻¹.
Turning to B1, in assay [3], the “ka1 (two-state model, step 1)” value stood at 16000 M^-1 S^-1; the “ka2 (two-state model, step 2)” value stood at 0.012 s⁻¹; the “kd1 (two-state model, step 1)” value came out at 0.034 s⁻¹; the “kd2 (two-state model, step 2)” value came to 0.000269 s⁻¹. For the same molecule, in assay [4], the “ka1 (two-state model, step 1)” value turned out to be 45400 M^-1 S^-1; the “ka2 (two-state model, step 2)” value was found to be 0.018 s⁻¹; the “kd1 (two-state model, step 1)” value was 0.082 s⁻¹; the “kd2 (two-state model, step 2)” value was found to be 0.000647 s⁻¹.
In the case of {Biotin-Ahx}-ETLGEEDKDLDEPEQFRLPEENEWN [TRAP (thrombospondin-related anonymous protein) C-terminal cytoplasmic tail peptide], in the assay with rabbit muscle aldolase [5], the dissociation constant Kd worked out at 106 nM.
The same measure, in the same setting: then B2, with 47 nM.
As for {Biotin-Ahx}-NDHLSNYADKEEIIEIVFDENEEKYF [RH2b C-terminal cytoplasmic tail peptide], in the assay with rabbit muscle aldolase [5], the Kd was found to be 214 nM, the koff came to 0.000183 s⁻¹ and the kon was 856 M⁻¹ s⁻¹.
Molecule B3 came in with a Kd with rabbit muscle aldolase [5] of 61 nM.
